Measurements as given in PubChem BioAssay AID2375 (NMMLSC, 2010).
Inconclusive results are not listed. Active and inactive are the calls of the source.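 Rule for the calls: active = compounds that lower growth-factor-driven active Cdc42 or Rac1 at 10 micromolar by more than 15 percent; inactive = the rest, inconclusive results apart.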

Experiments:
Cdc42 = experiment: modulation of active Cdc42 and Rac1 in cells, profiling panel, Ras-related GTPase inhibitor project, cell lysate, ELISA, panel (AID 2375); conditions: NIH 3T3 cells, EGF-stimulated, PAK G-LISA active GTPase, stronger effect = lower value
Outline: (§1)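 system = 3T3 lysates on PAK-coated wells | amount = equal cellular protein per well from snap-frozen lysates | reagent = EGF 10 ng/ml, with or without | dosing = compound at 1 and 10 µM | detection = colorimetric PAK-capture ELISA | evaluation = ng active GTPase per lysate, normalized to maximal EGF response | control set = EGF-stimulated and unstimulated lysates, GTPase standard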

Rac1 = experiment: as above; conditions: NIH 3T3 cells, EGF-stimulated, PAK G-LISA active GTPase, stronger effect = lower value
Outline: as §1

Compound | normalized active GTPase (Cdc42; active GTPase, at 1 µM) | normalized active GTPase (Cdc42; at 10 µM) | normalized active GTPase (Rac1; active GTPase, at 1 µM) | normalized active GTPase (Rac1; at 10 µM)
Cc1cccc(C2CC(c3ccccc3)=NN2c2ccc(S(N)(=O)=O)cc2)c1 (centres undefined) | 0.979 | 0.726 | 1.09 | 0.932 (inactive)
Cc1ccc(C2CC(c3ccccc3)=NN2c2ccc(S(N)(=O)=O)cc2)cc1 (centres undefined) | 0.994 | 0.667 | 0.782 | 0.941 (inactive)
COc1ccc(C2CC(c3cccc(OC)c3)=NN2c2ccc(S(N)(=O)=O)cc2)cc1 (centres undefined) | 0.442 | 1.25 (inactive) | – | –
NS(=O)(=O)c1ccc(N2N=C(c3ccccc3)CC2c2cccc(Br)c2)cc1 (centres undefined) | 0.764 | 1.4 (inactive) | 0.556 | 0.691
COc1ccc(C2CC(c3ccccc3)=NN2c2ccc(S(N)(=O)=O)cc2)cc1OC (centres undefined) | 0.87 | 0.856 (inactive) | – | –
NS(=O)(=O)c1ccc(N2N=C(c3ccccc3)CC2c2ccc(Br)cc2)cc1 (centres undefined) | 1.12 | 0.895 (inactive) | 0.5 | 0.47
COc1ccc(C2CC(c3ccccc3)=NN2c2ccc(S(N)(=O)=O)cc2)cc1 (centres undefined) | 0.923 | 0.626 | 0.724 | 0.612
